Compounds with a hit are over-represented: about 2.8% of the library has one in this group of screens.
E-selectin induc = E-selectin induction on HUVECs; activation, % at 7.58 µM; 260,000 tested, 0.37% active; HUVEC E-selectin immunofluorescence imaging; normalized: neutral wells 0, TNF-alpha wells 100; P16581; AID 686992;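 active = mean E-selectin-positive cell signal at least 10% of the positive control, reached in at least 60% of replicates, without over 20% cell loss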
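material = human umbilical vein endothelial cells (HUVEC), E-selectin induction | quantity = 3,000 cells/well | medium = EGM-2 growth medium on 0.1% gelatin-coated wells | technique = immunofluorescence imaging | read-out basis = % PE-positive cells | control set = TNF-alpha positive control, DMSO neutral control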
SIRT5 block = inhibitors of human sirtuin-5 desuccinylase. Q9NXA8. Purified SirT5, succinyl-peptide AMC, trypsin-coupled fluorescence. inhibition, % at 15 µM. 330,000 tested, 1.1% active; in the data active = inhibition above about 15%
Target sequence (Q9NXA8 whole entry, looked up): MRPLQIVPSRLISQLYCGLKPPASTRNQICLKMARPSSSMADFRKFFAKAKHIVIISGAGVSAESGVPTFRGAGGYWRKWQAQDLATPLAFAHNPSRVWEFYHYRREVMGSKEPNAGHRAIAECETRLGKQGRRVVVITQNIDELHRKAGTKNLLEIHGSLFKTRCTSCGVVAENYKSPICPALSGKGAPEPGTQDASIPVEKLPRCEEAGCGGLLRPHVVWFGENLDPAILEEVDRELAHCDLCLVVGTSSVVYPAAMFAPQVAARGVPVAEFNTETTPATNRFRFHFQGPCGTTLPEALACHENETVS
DENV2 CPE rescue = protects cells from dengue virus 2 cytopathic effect; DENV2-infected cells, cytopathic effect rescue, plate reader; CPE inhibition, % at 9.99 µM; 350,000 tested, 1.7% active; in the data active = CPE inhibition above about 20%, passing the limit was not always enough; tested in BHK-21 cells;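 note: 0% = median of neutral control wells and 100% = median of positive control wells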
An asterisk follows results filed as active; ? = inconclusive; . = no result shown; ! = not confirmed by another sample.

SMILES	E-selectin induc	SIRT5 block	DENV2 CPE rescue
COC(=O)[C@H]1[C@H](CO)[C@H]2Cn3c(ccc(-c4ccncc4)c3=O)[C@H]2N1Cc1cccc(F)c1	-1.6	6.3	-5.2
C[C@@H]1CN([C@H](C)CO)C(=O)Cc2cc(NC(=O)C3CCCCC3)ccc2O[C@@H]1CN(C)Cc1ccc(-c2ccccc2)cc1	-1.6	102.3*	9.0
CCNC(=O)C[C@@H]1CC[C@@H]2[C@@H](COc3ccc(NC(=O)c4cc(C)on4)cc3C(=O)N2C)O1	0.0	-1.2	-0.8
CN(C)CCNC(=O)c1ccc2c(=O)n(Cc3ccc(Cl)cc3)c(=S)[nH]c2c1	0.0	-2.9	3.7
Cc1noc(C)c1S(=O)(=O)Nc1ccc2c(c1)C(=O)N([C@H](C)CO)C[C@@H](C)[C@H](CN(C)Cc1ccc(C(F)(F)F)cc1)OCCCC[C@H](C)O2	0.4	17.7*	-8.8
COC(=O)c1ccc(N2C(c3ccsc3)=Cc3cc4c(cc3C2CC(=O)c2ccco2)OCO4)cc1 (stereo unspecified)	0.3	-5.2	11.1
C[C@H](CO)N1C[C@H](C)[C@H](CN(C)C(=O)Cc2ccccc2)OCCCC[C@H](C)Oc2ccc(NC(=O)CCC(F)(F)F)cc2C1=O	.	.	-0.6
Cc1ccc(CNC(=O)OC2CC3CC2[C@H]2CCCCN2C3=O)cc1 (stereo partly specified)	-0.1	0.8	-0.7
Cc1ccc(OCCOCCN2CCCC2)c(Br)c1	.	-2.1	43.7*
C[C@@H]1CCCCO[C@H](CN(C)C(=O)Cc2ccccc2)[C@@H](C)CN([C@@H](C)CO)C(=O)c2cc(NS(=O)(=O)c3cn(C)cn3)ccc2O1	0.1	1.4	31.4*
COc1ccccc1CNC(=O)C[C@H]1CC[C@H]2[C@@H](COC[C@@H](O)CN2C(=O)Nc2ccc(Cl)cc2)O1	0.3	-0.7	13.0
COc1ccc(CCNC(=O)C2CCC(=O)N2CCc2ccccc2)cc1OC (stereo unspecified)	6.0	-4.4	-2.7
C[C@H]1CCCCO[C@@H](CN(C)Cc2ccccc2)[C@@H](C)CN([C@@H](C)CO)C(=O)c2cc(NS(=O)(=O)c3ccc(Cl)cc3)ccc2O1	.	6.3	-20.5
C[C@H](O)C#Cc1ccc([C@H]2[C@@H](CO)N3CCCCN(C(=O)c4ccncc4)C[C@H]23)cc1	0.1	-1.4	-9.8
O=C(NC1Cc2ccccc2C1)[C@H]1[C@H](CO)[C@H]2Cn3c(cccc3=O)[C@@H]1N2C(=O)CC1CC1	-0.4	2.5	-2.3
CCOC(=O)C1(Cc2cccc(OC)c2)CCCN(Cc2cc(C(C)C)n[nH]2)C1 (stereo unspecified)	28.1*	-0.1	15.2
COc1cccc(S(=O)(=O)N(C)C[C@H]2Oc3cc(C4=CCCCC4)ccc3S(=O)(=O)N([C@H](C)CO)C[C@H]2C)c1	0.9	.	.
O=C(Nc1ccc(F)cc1)N[C@H]1CC[C@@H](CCNC(=O)c2ccccc2F)O[C@@H]1CO	-0.3	-0.5	-0.6
COc1ccc(NC(=O)Nc2cccc3c2O[C@H](CN(C)C(=O)Nc2ccc(OC)cc2)[C@@H](C)CN([C@@H](C)CO)C3=O)cc1	-0.2	1.4	144.1*
Cc1ccccc1-c1ccc2c(c1)O[C@H](CN(C)C(=O)Nc1ccc(F)cc1)[C@H](C)CN([C@H](C)CO)S2(=O)=O	0.1	15.7*	-10.5
Cc1ccc(S(=O)(=O)N(C)C[C@@H]2Oc3c(cccc3N(C)C)C(=O)N([C@H](C)CO)C[C@@H]2C)cc1	-34.5	.	2.4
COc1ccc(C#Cc2cnc3c(c2)C(=O)N([C@@H](C)CO)C[C@H](C)[C@@H](CN(C)CC2CCCC2)O3)cc1	2.3	3.4	0.3
CC(=O)c1ccc(C(=O)Nc2ccc3c(c2)C(=O)NC3=O)cc1	0.2	-3.5	-5.6
COc1ccccc1C(=O)Nc1ccc2c(c1)C(=O)N(C)[C@@H]1CC[C@@H](CC(=O)NCCc3ccncc3)O[C@H]1CO2	0.1	-3.6	0.5
CO[C@@H]1CN(C)C(=O)c2ccc(NC(=O)c3cccc(Oc4ccccc4)c3)cc2OC[C@@H](C)NC[C@H]1C	0.2	2.1	-11.9
SMILES	E-selectin induc	SIRT5 block	DENV2 CPE rescue
O=C(C1CC1)N1C[C@H]2[C@@H](c3ccccc31)[C@H](CO)N2C(=O)c1cccc(F)c1	-0.2	.	.
C[C@@H]1CN([C@@H](C)CO)C(=O)CCCn2cc(nn2)CO[C@H]1CN(C)C	0.1	.	.
C[C@@H]1CCCCO[C@@H](CN(C)S(=O)(=O)c2cccs2)[C@@H](C)CN([C@H](C)CO)C(=O)c2cc(NC(=O)NC3CCCCC3)ccc2O1	1.0	.	-18.8
CC(C)N(C[C@@H]1[C@H](c2ccccc2)[C@@H](CO)N1S(C)(=O)=O)C(=O)CN(C)C	0.0	2.4	54.5*
COc1ccc(S(=O)(=O)N2CC[C@@H]3[C@@H](CO)Nc4ccc(-c5ccc(C#N)cc5)cc4[C@@H]32)cc1	0.1	1.3	7.2
COc1cccc(-c2cnc3c(c2)C(=O)N([C@@H](C)CO)C[C@@H](C)[C@H](CN(C)Cc2ccccc2)O3)c1	-0.2	3.4	24.9
COc1ccc(NC(=O)N(C)C[C@H]2Oc3ccc(NS(=O)(=O)c4ccccc4)cc3C(=O)N([C@H](C)CO)C[C@@H]2C)cc1	-0.1	-2.3	29.1*
O=C(C[C@H]1C[C@@H]2c3cc(NC(=O)NC4CCCCC4)ccc3O[C@@H]2[C@H](CO)O1)NCc1ccccn1	-0.6	-5.2	-0.5
O=C(CCc1c[nH]c2ccccc12)OCc1cccc([N+](=O)[O-])c1	0.2	-0.4	26.9*
O=C(O)c1ccc(-c2ccc(/C=C3\NC(=O)N(Cc4ccc(Cl)cc4)C3=O)o2)cc1Cl	.	25.9*	5.7
O=C(CCCc1ccccc1)Nc1cccc([N+](=O)[O-])c1	.	-2.1	39.9*
COc1ccc(CN(C)C[C@@H]2OCCCC[C@@H](C)Oc3ccc(NS(=O)(=O)c4c(C)noc4C)cc3C(=O)N([C@@H](C)CO)C[C@@H]2C)cc1	0.0	.	-1.3
COc1ccc(/C=C/c2nc3ccccc3c(=O)n2-c2cccc(C(=O)O)c2)cc1	-0.1	18.1*	-0.4
CC(=O)N1[C@H](CO)[C@@H](c2ccc(-c3cccc(F)c3)cc2)[C@H]1CNC(=O)C1CC1	0.1	.	124.2*
COc1ccc(S(=O)(=O)Nc2ccc3c(c2)C(=O)N([C@@H](C)CO)C[C@@H](C)[C@@H](CN(C)C(=O)Cc2ccccc2)OCCCC[C@H](C)O3)cc1	0.2	4.2	-3.7
CSc1cccc(CN2CCN(Cc3ccccc3)C(CCO)C2)c1 (stereo unspecified)	.	-6.8	-3.1
CC(=O)N1[C@H](CO)[C@H](c2ccccc2)C12CN(C(=O)c1ccc3c(c1)OCO3)C2	-0.3	-1.5	0.7
CCOC(=O)c1sc2nc(OCc3cccnc3)cc(C)c2c1N	0.0	24.8*	14.0
COCC(=O)Nc1ccc2c(c1)OC[C@@H](C)N(CCC(F)(F)F)C[C@H](C)[C@H](OC)CN(C)C2=O	-0.3	-1.4	?
Cc1cccc(C)c1NC(=O)N1CC=CCC1	-0.2	-2.0	6.8
C[C@@H]1CN([C@@H](C)CO)C(=O)Cc2cc(NS(=O)(=O)c3ccc(Cl)cc3)ccc2O[C@H]1CN(C)S(=O)(=O)c1ccc(Cl)cc1	1.5	1.9	-13.9
COc1ccc2c3c(n(C)c2c1)[C@H](CO)N(Cc1nccs1)CC31CCN(C(C)=O)CC1	0.2	.	27.0*
O=C(C[C@@H]1C=C[C@@H](NS(=O)(=O)c2ccccc2)[C@@H](CO)O1)N1CCc2ccccc2C1	-0.3	0.5	-7.9
CC(C)(C)OC(=O)N1CCC(CC2CC(c3ccccc3)=NO2)(C(=O)NCc2ccccc2)CC1 (stereo unspecified)	-0.1	-0.7	6.4
CO[C@H]1CN(C)C(=O)c2ccc(NC(C)=O)cc2OC[C@@H](C)N(C(=O)c2cccnc2)C[C@@H]1C	0.2	-4.8	0.8
Cc1ccc(S(=O)(=O)N2CCN(CC(=O)NC(C)c3ccccc3)CC2)cc1 (stereo unspecified)	-4.0	-4.4	1.8
COc1cccc(NC(=O)N2CC[C@@H]3[C@H]2c2cc(-c4cccc(OC)c4)ccc2N(C)[C@H]3CO)c1	0.1	2.0	68.3*
